# Experimental data collected from several papers.
# Each line is one published result; the experiments were not run side by side.
# Observed: cell growth or viability
SMILES,cell line,method,concentration,time,quantity,result
O=C(Nc1cccc(C(F)(F)F)c1)Nc1nc2cc(-c3ccc4ncn(CCN5CCOCC5)c(=O)c4c3)ccc2s1,NCI-H1975,MTT,,72 h,IC50,1480 nM
Cc1nc(Nc2ncc(C(=O)Nc3c(C)cccc3Cl)s2)cc(N2CC[C@H](O)C2)n1,Pfeiffer,ATP luminescence,10 µM,72 h,inhibition,96%
NCC(=O)Nc1ccccc1/N=c1\cc(-c2ccc3c(c2)OCO3)oc2c(N)cccc12,NCI-H1975,CCK-8,1 µM,,inhibition,4.64%
CCCCCCCCCCCCCCCCCCOc1ccc(CC(=O)OCC[N+](CC)(CC)CC)cc1,NCI-H322M,SRB,10 µM,,inhibition,13.3%
CC(=O)Nc1nc2cc(-c3ccc4ncn(Cc5ccccc5)c(=O)c4c3)ccc2s1,NCI-H1975,MTT,,72 h,IC50,> 20000 nM
COc1ccc2/c(=N/c3ccccc3NC(=O)[C@@H](N)C(C)(C)C)cc(-c3ccc4c(c3)OCCO4)oc2c1,NCI-H1975,CCK-8,1 µM,,inhibition,4.59%
CCCCn1cnc2ccc(-c3ccc(NC(=O)Nc4ccc(OC(F)(F)F)cc4)nc3)cc2c1=O,NCI-H1975,CCK-8,,72 h,IC50,470 nM
NCCC(=O)Nc1cccc(/N=c2\cc(-c3ccc4c(c3)OCO4)oc3ccccc23)c1,NCI-H1975,CCK-8,1 µM,,inhibition,2.94%
C[C@H](Nc1ccc2c(c1)OCCn1cc(N3C(=O)OC[C@H]3C(F)F)nc1-2)C(N)=O,MKN-1,ATP luminescence,,5 days,EC50,438 nM
NCC(=O)Nc1ccccc1/N=c1\cc(-c2ccc3c(c2)OCCO3)oc2cc(F)ccc12,NCI-H1975,CCK-8,1 µM,,inhibition,4.41%
COc1cccc(NC(=O)Nc2nc3cc(-c4ccc5ncn(CC(=O)N6CCOCC6)c(=O)c5c4)ccc3s2)c1,NCI-H1975,MTT,,72 h,IC50,> 20000 nM
CCCCC(=O)Nc1ccc(-c2ccc3ncn(CC)c(=O)c3c2)cn1,NCI-H1975,CCK-8,,72 h,IC50,250 nM
NCCC(=O)Nc1ccccc1/N=c1\cc(-c2ccc3oc(N)nc3c2)oc2ccccc12,NCI-H1975,CCK-8,1 µM,,inhibition,24.3%
CCCCn1cnc2ccc(-c3ccc(NC(=O)Nc4ccccc4)nc3)cc2c1=O,NCI-H1975,CCK-8,,72 h,IC50,2460 nM
CCCCCCCCCCCCCCCCCCOc1ccc(CC(=O)OCCC[N+](C)(C)C)cc1,NCI-H322M,SRB,10 µM,,inhibition,9.97%
CCCn1cnc2ccc(-c3ccc(NC(=O)CC(C)CC)nc3)cc2c1=O (stereo not shown),NCI-H1975,CCK-8,,72 h,IC50,1350 nM
COc1cccc2c1C(=O)c1c(O)c3c(c(O)c1C2=O)C[C@@](O)(C(=O)CO)C[C@@H]3O[C@H]1C[C@H](N)[C@H](O)[C@H](C)O1,NCI-H1975,MTT,,72 h,IC50,67 nM
CCCn1cnc2ccc(-c3ccc(N4CCCCC4=O)nc3)cc2c1=O,NCI-H1975,CCK-8,,72 h,IC50,> 10000 nM
CCNC(=O)Nc1nc2cc(-c3ccc4ncn(Cc5ccccc5)c(=O)c4c3)ccc2s1,NCI-H1975,MTT,,72 h,IC50,9890 nM
